Assay [1] relates to HepG2. The assay is described as follows: Cytotoxicity against human HepG2 cells after 72 hrs by MTT assay. Format: functional, cell-based. Particulars: HepG2, 72 h. The procedure, abridged:
(§1)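 MTT read-out of cell viability, with etoposide as positive control. Cell origins: A549, human lung carcinoma; HeLa, cervical cancer; ZR-7530, breast cancer; HCT-15, colon cancer; U373, brain cancer; Hep G2, liver cancer. Potency reported as half-maximal growth inhibitory concentration (IC50).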

For assay [2], the system named is HeLa. The assay is described as follows: Cytotoxicity against human HeLa cells after 72 hrs by MTT assay. Type of assay: functional, cell-based. The procedure, abridged:
as §1

Assay [3] has as its system A549. Kind of assay: Cytotoxicity against human A549 cells after 72 hrs by MTT assay. Format: functional, cell-based. Particulars: A549, 72 h. The method, boiled down:
as §1
On the technique in general: Tetrazolium dyes change colour on reduction, which living cells bring about.

A short description of assay [4]: Cytotoxicity against human HCT15 cells after 72 hrs by MTT assay. Format: functional, cell-based. Particulars: HCT-15, 72 h. The method, boiled down: as §1
Assay [5] is described as follows: Cytotoxicity against human ZR-7530 cells after 72 hrs by MTT assay. Particulars: ZR-75-30, 72 h. Format: functional, cell-based. The procedure, abridged: as §1
Assay [6] can be described thus: Cytotoxicity against human U373 cells after 72 hrs by MTT assay. The conditions noted are these: U373 MG. Type of assay: functional, cell-based, U-373MG ATCC. The method, boiled down: as §1

This is an account of results in ChEMBL document CHEMBL3352408, “Karwinaphthopyranones from the fruits of Karwinskia parvifolia and their cytotoxic activities” (J Nat Prod, 2014).

In the case of `Cc1cc(O)c2c(c1)Cc1ccc(C3c4cccc(O)c4C(=O)c4c(O)cc(C)cc43)c(O)c1C2=O` (stereo unspecified), the IC50 in assay [1] was > 10 µM; in assay [2], > 10 µM; in assay [3], > 10 µM; in assay [4], > 10 µM; in assay [5] it was 9.6 µM; in assay [6], > 10 µM.
With `COc1cc(OC)c2c(O)c(C(C)=O)c(C)cc2c1`, the IC50 in assay [1] is 9.6 µM; in assay [2], > 10 µM; in assay [3], > 10 µM; in assay [4] it was > 10 µM; in assay [5] it was > 10 µM; in assay [6] it was > 10 µM.
On to `COc1cc([C@@H]2c3cc4c(cc3[C@@H](O[C@@H]3O[C@@H]5CO[C@@H](C)O[C@H]5[C@H](O)[C@H]3O)[C@H]3COC(=O)[C@H]23)OCO4)cc(OC)c1O` [ETOPOSIDE], for which the IC50 in assay [1] stood at 3.6 µM; in assay [2], 3.4 µM; in assay [3], 9.3 µM; in assay [4] it was 4.6 µM; in assay [5], 2.5 µM; in assay [6] it was 8.5 µM.
`COc1cccc2c1C(=O)C1=C(C[C@H](C)O[C@@H]1C)C2(OC)c1ccc2cc3c(c(O)c2c1O)C(=O)C[C@@](C)(O)C3` (stereo partly specified): the IC50 in assay [1] was 4.6 µM; in assay [2], > 10 µM; in assay [3] it was > 10 µM; in assay [4], 4.6 µM; in assay [5], 5.5 µM; in assay [6], > 10 µM.
`C[C@@]1(O)CC(=O)c2c(cc3ccc(-c4c5c(c(O)c6c(O)cccc46)C(=O)C[C@@](C)(O)C5)c(O)c3c2O)C1`: the IC50 in assay [1] is > 10 µM; in assay [2], 4.9 µM; in assay [3], > 10 µM; in assay [4] it was 4.9 µM; in assay [5], 5.8 µM; in assay [6], > 10 µM.
As to `COc1cc(C)cc2c1C(=O)c1c(O)cccc1C2=O`, the IC50 in assay [1] was 9.3 µM; in assay [2] it was > 10 µM; in assay [3], > 10 µM; in assay [4] it was > 10 µM; in assay [5] it was > 10 µM; in assay [6] it was > 10 µM.

Usually IC50 stands for the point on the concentration scale where inhibition reaches its midpoint.
